Experimental data reported in ChEMBL document CHEMBL1144442, “Identification from a positional scanning peptoid library of in vivo active compounds that neutralize bacterial endotoxins” (J Med Chem, 2005).
Residues, ends and D or L forms follow the SMILES beside them.

Legend:
[1] = species on record: Mus musculus; assay: In vitro inhibitory concentration necessary to neutralize Gram-negative bacterial lipopolysaccharide in mouse model; assay type: functional, organism-based
How it was run: (§1)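 Chromogenic Limulus amebocyte lysate assay, which detects free LPS or diphosphoryl lipid A left unneutralized by the test compound. Compounds were tested by 2-fold serial dilution. IC50 is the concentration that neutralizes 50% of the LPS or lipid A in vitro.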

[2] = species on record: Mus musculus; assay: In vitro inhibitory concentration necessary to neutralize Escherichia coli 1,4''-diphosphoryl lipid A; assay type: functional, organism-based; how it was run: as §1
[3] = tested on: Mus musculus; assay: Ratio of percent of Tumor necrosis factor alpha measured in the presence with respect to that measured when animals were treated only with LPS;Mice were intraperitoneally injected with 10 ug of LPS alone or premixed with 20 ug of each compound; assay type: functional
How it was run: (§2)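 Mice were given 10 µg LPS ip, either alone or premixed with 20 µg compound in PBS containing 40% DMSO. Mice were bled after 1 h and serum TNF-α was measured by ELISA. Values are % of the TNF-α in mice given LPS alone (100%), as mean ± SD of seven mice per group.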

[4] = tested on: Mus musculus; assay: Ratio of percent of Tumor necrosis factor alpha measured in the presence with respect to that measured when animals were treated only with LPS;Mice were intraperitoneally injected with 10 ug of LPS alone or premixed with 20 ug of each compound;ND= Not determined; assay type: functional; how it was run: as §2
[5] = tested on: Mus musculus; assay: Ratio of percent of Tumor necrosis factor alpha measured in the presence with respect to that measured when animals were treated only with LPS;Mice were intraperitoneally injected with 10 ug of LPS alone or premixed with 100 ug of compound; assay type: functional, organism-based
How it was run: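 Mice were given 10 µg LPS ip, alone or premixed with the test agent (peptoids 20 µg in PBS with 40% DMSO; polymyxin B or LALF-14 100 µg). Sera were collected after 1 h and TNF-α measured by ELISA. Values are % of the LPS-only TNF-α level, mean ± SD, seven mice per group.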

| Compound | IC50 ([1]; Mus musculus) [µM] | IC50 [2] [µM] | Ratio [3] | also measured |
| --- | --- | --- | --- | --- |
| COc1ccc(CCN(CC(=O)N(CCC(c2ccccc2)c2ccccc2)CC(N)=O)C(=O)CNCCC(c2ccccc2)c2ccccc2)cc1 | 50 | > 250 | 10 | – |
| CC(C)C[C@@H]1NC(=O)[C@H](CCCN=C(N)N)NC(=O)[C@H](CCCN=C(N)N)NC(=O)[C@H](Cc2ccccc2)NC(=O)[C@H]([C@@H](C)O)NC(=O)[C@@H]2CCCN2C(=O)[C@H](CCCCN)NC(=O)[C@@H](NC(=O)CN)CSSC[C@@H](C(=O)NCC(=O)O)NC(=O)[C@H](CCCCN)NC(=O)[C@H](Cc2ccc(O)cc2)NC(=O)[C@H](CCCCN)NC(=O)[C@H](Cc2c[nH]c3ccccc23)NC(=O)[C@H](CCCCN)NC1=O (HELM PEPTIDE1{G.C.K.P.T.F.R.R.L.K.W.K.Y.K.C.G}$PEPTIDE1,PEPTIDE1,2:R3-15:R3$$$V2.0) [listing 1 of 2 here] | 64 | 40 | – | – |
| CC(C)C[C@@H]1NC(=O)[C@H](CCCN=C(N)N)NC(=O)[C@H](CCCN=C(N)N)NC(=O)[C@H](Cc2ccccc2)NC(=O)[C@H]([C@@H](C)O)NC(=O)[C@@H]2CCCN2C(=O)[C@H](CCCCN)NC(=O)[C@@H](NC(=O)CN)CSSC[C@@H](C(=O)NCC(=O)O)NC(=O)[C@H](CCCCN)NC(=O)[C@H](Cc2ccc(O)cc2)NC(=O)[C@H](CCCCN)NC(=O)[C@H](Cc2c[nH]c3ccccc23)NC(=O)[C@H](CCCCN)NC1=O (HELM PEPTIDE1{G.C.K.P.T.F.R.R.L.K.W.K.Y.K.C.G}$PEPTIDE1,PEPTIDE1,2:R3-15:R3$$$V2.0) [listing 2 of 2 here] | – | – | – | Ratio [4]: 67 |
| NC(=O)CN(CCC(c1ccccc1)c1ccccc1)C(=O)CN(CCC(c1ccccc1)c1ccccc1)C(=O)CNCC1CCCO1 (stereo unspecified) [TRIMER I] | 40 | 250 | 71 | – |
| POLYMYXIN B [listing 1 of 2 here] | – | – | – | IC50 [1]: < 0.0001 µM |
| POLYMYXIN B [listing 2 of 2 here] | – | – | – | Ratio [5]: 5 |
